Values after ≈ are worked out from the molar mass of the structure shown.
Key:
Assay type in all cases: functional
Staphylococcus aureus [1] = assay: Antibacterial activity against Staphylococcus aureus CRBIP 2121 after 18 hrs by agar dilution method; details: CRBIP 2121, 18 h
Method in brief: (§1)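 Agar-dilution MIC against Gram-positive strains. Compounds in DMSO, geometric dilutions giving final 100−0.75 mg/L in Mueller Hinton agar. Strains grown 18 h at 37 °C in trypticase soy broth, diluted in sterile water, spotted by Steers inoculator (about 1000 UFC/spot). Plates incubated 18 h at 37 °C; DMSO blank; ofloxacin positive control. MIC = lowest concentration with no visible growth.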

Streptococcus agalactiae = assay: Antibacterial activity against Streptococcus agalactiae CIP 103227 after 18 hrs by agar dilution method; details: ATCC 13813, 18 h; method in brief: as §1
Listeria monocytogenes [2] = assay: Antibacterial activity against Listeria monocytogenes N851 after 18 hrs by agar dilution method; details: N851, 18 h; method in brief: as §1
Staphylococcus aureus [3] = assay: Antibacterial activity against Staphylococcus aureus CIP 53156 after 18 hrs by agar dilution method; details: CIP 53156, 18 h; method in brief: as §1
Bacillus cereus [4] = assay: Antibacterial activity against Bacillus cereus N349 after 18 hrs by agar dilution method; details: N349, 18 h; method in brief: as §1
Staphylococcus aureus [5] = assay: Antibacterial activity against Staphylococcus aureus CIP 53154 after 18 hrs by agar dilution method; details: CIP 53154, 18 h; method in brief: as §1
Enterococcus faecalis [6] = assay: Antibacterial activity against Enterococcus faecalis CIP 103214 after 18 hrs by agar dilution method; details: CIP 103214, 18 h; method in brief: as §1
[7] = test system: Staphylococcus saprophyticus; assay: Antibacterial activity against Staphylococcus saprophyticus E260 after 18 hrs by agar dilution method; details: E260, 18 h; method in brief: as §1
Enterococcus faecium [8] = assay: Antibacterial activity against Enterococcus faecium N507 after 18 hrs by agar dilution method; details: N507, 18 h; method in brief: as §1
Bacillus cereus [9] = assay: Antibacterial activity against Bacillus cereus CIP 6624 after 18 hrs by agar dilution method; details: CIP 6624, 18 h; method in brief: as §1
Enterococcus faecium [10] = assay: Antibacterial activity against Enterococcus faecium CIP 103014 after 18 hrs by agar dilution method; details: CIP 103014, 18 h; method in brief: as §1
Staphylococcus aureus [11] = assay: Antibacterial activity against Staphylococcus aureus ATCC 9144 oxford after 18 hrs by agar dilution method; method in brief: as §1
Enterococcus faecium [12] = assay: Antibacterial activity against Enterococcus faecium N490 after 18 hrs by agar dilution method; details: N490, 18 h; method in brief: as §1
[13] = test system: Staphylococcus lugdunensis; assay: Antibacterial activity against Staphylococcus lugdunensis ATCC 43809 after 18 hrs by agar dilution method; details: ATCC 43809, 18 h; method in brief: as §1
Bacillus cereus [14] = assay: Antibacterial activity against Bacillus cereus N190 after 18 hrs by agar dilution method; details: N190, 18 h; method in brief: as §1
Enterococcus faecalis [15] = assay: Antibacterial activity against Enterococcus faecalis N520 after 18 hrs by agar dilution method; details: N520, 18 h; method in brief: as §1
[16] = test system: Staphylococcus intermedius; assay: Antibacterial activity against Staphylococcus intermedius N987 after 18 hrs by agar dilution method; details: N987, 18 h; method in brief: as §1
Listeria monocytogenes [17] = assay: Antibacterial activity against Listeria monocytogenes N836 after 18 hrs by agar dilution method; details: N836, 18 h; method in brief: as §1
Staphylococcus aureus [18] = assay: Antibacterial activity against Staphylococcus aureus CIP 483 after 18 hrs by agar dilution method; details: CIP 483, 18 h; method in brief: as §1
Listeria monocytogenes [19] = assay: Antibacterial activity against Listeria monocytogenes CIP 103575 after 18 hrs by agar dilution method; details: CIP 103575, 18 h; method in brief: as §1
Enterococcus faecium [20] = assay: Antibacterial activity against Enterococcus faecium CIP 107387 after 18 hrs by agar dilution method; details: CIP 107387, 18 h; method in brief: as §1
Enterococcus faecalis [21] = assay: Antibacterial activity against Enterococcus faecalis N518 after 18 hrs by agar dilution method; details: N518, 18 h; method in brief: as §1
Enterococcus faecium [22] = assay: Antibacterial activity against Enterococcus faecium N823 after 18 hrs by agar dilution method; details: N823, 18 h; method in brief: as §1
Listeria monocytogenes [23] = assay: Antibacterial activity against Listeria monocytogenes N783 after 18 hrs by agar dilution method; details: N783, 18 h; method in brief: as §1
Enterococcus gallinarum [24] = assay: Antibacterial activity against Enterococcus gallinarum N489 after 18 hrs by agar dilution method; details: N489, 18 h; method in brief: as §1
[25] = test system: Staphylococcus saprophyticus; assay: Antibacterial activity against Staphylococcus saprophyticus CIP 76125 after 18 hrs by agar dilution method; details: CIP 76125, 18 h; method in brief: as §1
Staphylococcus aureus [26] = assay: Antibacterial activity against Staphylococcus aureus CIP 5710 after 18 hrs by agar dilution method; details: CIP 5710, 18 h; method in brief: as §1
Mammaliicoccus sciuri = assay: Antibacterial activity against Staphylococcus sciuri N993 after 18 hrs by agar dilution method; details: N993, 18 h; method in brief: as §1
Staphylococcus aureus [27] = assay: Antibacterial activity against Staphylococcus aureus CIP 7625 after 18 hrs by agar dilution method; details: CIP 7625, 18 h; method in brief: as §1
[28] = test system: Staphylococcus epidermidis; assay: Antibacterial activity against Staphylococcus epidermidis CIP 53124 after 18 hrs by agar dilution method; details: CIP 53124, 18 h; method in brief: as §1
MRC5 [29] = assay: Cytotoxicity against human MRC5 cells assessed as growth inhibition at 10^-6 M after 72 hrs by MTS assay relative to control; details: MRC5, 72 h, read-out: GI
Method in brief: (§2)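 Cells from ATCC; HCT-116 grown in RPMI 1640 and MRC5 in DMEM, each with 10% FCS and 1% glutamine, 37 °C, 5% CO2. Seeded at 2.5 × 10^3 cells/well, cultured 24 h, then exposed to compounds at 1 and 10 μM final for 72 h. MTS read-out, absorbance 490 nm; percent index from treated/control OD490 × 100, three experiments.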

MRC5 [30] = assay: Cytotoxicity against human MRC5 cells assessed as growth inhibition at 10^-5 M after 72 hrs by MTS assay relative to control; details: MRC5, 72 h, read-out: GI; method in brief: as §2
Enterococcus hirae = assay: Antibacterial activity against Enterococcus hirae CIP 5855 after 18 hrs by agar dilution method; details: CIP 5855, 18 h; method in brief: as §1
Enterococcus durans = assay: Antibacterial activity against Enterococcus durans CIP 104999 after 18 hrs by agar dilution method; details: CIP 104999, 18 h; method in brief: as §1
Listeria innocua = assay: Antibacterial activity against Listeria innocua E044 after 18 hrs by agar dilution method; details: E044, 18 h; method in brief: as §1
[31] = test system: Enterococcus casseliflavus; assay: Antibacterial activity against Enterococcus casseliflavus N487 after 18 hrs by agar dilution method; details: N487, 18 h; method in brief: as §1
Corynebacterium striatum = assay: Antibacterial activity against Corynebacterium striatum N840 after 18 hrs by agar dilution method; details: N840, 18 h; method in brief: as §1
HCT-116 [32] = assay: Cytotoxicity against human HCT116 cells assessed as growth inhibition at 10^-5 M after 72 hrs by MTS assay relative to control; details: HCT-116, 72 h, read-out: GI; method in brief: as §2
Enterococcus faecalis [33] = assay: Antibacterial activity against Enterococcus faecalis CIP 104676 after 18 hrs by agar dilution method; details: CIP 104676, 18 h; method in brief: as §1
Enterococcus gallinarum [34] = assay: Antibacterial activity against Enterococcus gallinarum CIP 105985 after 18 hrs by agar dilution method; details: CIP 105985, 18 h; method in brief: as §1
[35] = test system: Staphylococcus haemolyticus; assay: Antibacterial activity against Staphylococcus haemolyticus CIP 8156 after 18 hrs by agar dilution method; details: CIP 8156, 18 h; method in brief: as §1
Enterococcus faecalis [36] = assay: Antibacterial activity against Enterococcus faecalis N491 after 18 hrs by agar dilution method; details: N491, 18 h; method in brief: as §1
Bacillus cereus [37] = assay: Antibacterial activity against Bacillus cereus N258 after 18 hrs by agar dilution method; details: N258, 18 h; method in brief: as §1
Enterococcus gallinarum [38] = assay: Antibacterial activity against Enterococcus gallinarum N492 after 18 hrs by agar dilution method; details: N492, 18 h; method in brief: as §1
HCT-116 [39] = assay: Cytotoxicity against human HCT116 cells assessed as growth inhibition at 10^-6 M after 72 hrs by MTS assay relative to control; details: HCT-116, 72 h, read-out: GI; method in brief: as §2
[40] = test system: Enterococcus casseliflavus; assay: Antibacterial activity against Enterococcus casseliflavus CIP 103018 after 18 hrs by agar dilution method; details: CIP 103018, 18 h; method in brief: as §1
Bacillus spizizenii = assay: Antibacterial activity against Bacillus subtilis ATCC 6633 after 18 hrs by agar dilution method; details: ATCC 6633, 18 h; method in brief: as §1
Enterococcus faecium [41] = assay: Antibacterial activity against Enterococcus faecium N733 after 18 hrs by agar dilution method; details: N733, 18 h; method in brief: as §1
Staphylococcus aureus [42] = assay: Antibacterial activity against Staphylococcus aureus ATCC 25923 after 18 hrs by agar dilution method; details: ATCC 25923, 18 h; method in brief: as §1
Enterococcus avium = assay: Antibacterial activity against Enterococcus avium CIP 104053 after 18 hrs by agar dilution method; details: CIP 104053, 18 h; method in brief: as §1

Compound: CC1(C)CCC[C@]2(C)[C@@H]1CC[C@]1(CO)O[C@@H](C3=CC(=O)OC3O)C[C@H]12 (stereo not given in full)
- MIC (Staphylococcus aureus [1]): > 46 µM
- MIC (Streptococcus agalactiae): > 46 µM
- MIC (Listeria monocytogenes [2]): > 46 µM
- MIC (Staphylococcus aureus [3]): > 46 µM
- MIC (Bacillus cereus [4]): 46 µM (≈ 16.1 µg/mL)
- MIC (Staphylococcus aureus [5]): > 46 µM
- MIC (Enterococcus faecalis [6]): > 46 µM
- MIC [7]: > 46 µM
- MIC (Enterococcus faecium [8]): > 46 µM
- MIC (Bacillus cereus [9]): 46 µM (≈ 16.1 µg/mL)
- MIC (Enterococcus faecium [10]): > 46 µM
- MIC (Staphylococcus aureus [11]): > 46 µM
- MIC (Enterococcus faecium [12]): > 46 µM
- MIC [13]: > 46 µM
- MIC (Bacillus cereus [14]): 23 µM (≈ 8.06 µg/mL)
- MIC (Enterococcus faecalis [15]): > 46 µM
- MIC [16]: > 46 µM
- MIC (Listeria monocytogenes [17]): > 46 µM
- MIC (Staphylococcus aureus [18]): > 46 µM
- MIC (Listeria monocytogenes [19]): > 46 µM
- MIC (Enterococcus faecium [20]): > 46 µM
- MIC (Enterococcus faecalis [21]): > 46 µM
- MIC (Enterococcus faecium [22]): > 46 µM
- MIC (Listeria monocytogenes [23]): > 46 µM
- MIC (Enterococcus gallinarum [24]): > 46 µM
- MIC [25]: > 46 µM
- MIC (Staphylococcus aureus [26]): > 46 µM
- MIC (Mammaliicoccus sciuri): > 46 µM
- MIC (Staphylococcus aureus [27]): > 46 µM
- MIC [28]: > 46 µM
- inhibition of growth at 1 µM (MRC5 [29]): 29%
- inhibition of growth at 10 µM (MRC5 [30]): 92%
- MIC (Enterococcus hirae): > 46 µM
- MIC (Enterococcus durans): > 46 µM
- MIC (Listeria innocua): > 46 µM
- MIC [31]: > 46 µM
- MIC (Corynebacterium striatum): > 46 µM
- inhibition of growth at 10 µM (HCT-116 [32]): 84%
- MIC (Enterococcus faecalis [33]): > 46 µM
- MIC (Enterococcus gallinarum [34]): > 46 µM
- MIC [35]: > 46 µM
- MIC (Enterococcus faecalis [36]): > 46 µM
- MIC (Bacillus cereus [37]): 46 µM (≈ 16.1 µg/mL)
- MIC (Enterococcus gallinarum [38]): > 46 µM
- inhibition of growth at 1 µM (HCT-116 [39]): 0%
- MIC [40]: > 46 µM
- MIC (Bacillus spizizenii): 46 µM (≈ 16.1 µg/mL)
- MIC (Enterococcus faecium [41]): > 46 µM
- MIC (Staphylococcus aureus [42]): > 46 µM
- MIC (Enterococcus avium): > 46 µM

— ChEMBL document CHEMBL3585281, “Antibacterial Labdane Diterpenoids from Vitex vestita” (2015)
